WT yeast gro inh = growth inhibition of WT yeast, mitochondrial fusion screen. 190,000 compounds, 2.1% hits. mitochondrial fusion phenotypic screen, WT strain. inhibition, % at 10 µM; in the data active = inhibition above about 58%; tested in S. cerevisiae
EBV gp42 inh = inhibitors of Epstein-Barr virus glycoprotein 42 | 220,000 compounds, 0.42% hits | inhibition, % (tested at 21.74 µM) | Fluorescence polarization binding assay, mP read-out; in the data active = inhibition above about 50%
Target sequence (Q1HVG2 whole entry, looked up): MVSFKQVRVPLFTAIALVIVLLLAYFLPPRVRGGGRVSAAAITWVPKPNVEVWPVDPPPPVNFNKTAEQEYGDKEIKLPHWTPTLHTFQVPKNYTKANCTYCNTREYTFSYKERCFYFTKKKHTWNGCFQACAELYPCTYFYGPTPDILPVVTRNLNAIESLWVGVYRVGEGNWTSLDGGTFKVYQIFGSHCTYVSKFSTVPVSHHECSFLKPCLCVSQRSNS
MPTP inh = permeability transition pore inhibition; isolated mouse mitochondria, Ca2+ swelling absorbance, 30 min; inhibition, % at 10 µM; 360,000 compounds, 1.4% hits; AID 602449;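 active = inhibition of 50% or more, scaled per plate between neutral and stimulator controls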
CHOP inhibitor = CHOP inhibition in unfolded protein response. CHO-K1 CHOP-promoter luciferase, tunicamycin-induced, 15-18 h. inhibition, % at 10 µM. 220,000 compounds, 3.8% hits;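 active = compounds that reduced the stress-induced luciferase reporter signal by more than about 70% of percent inhibition, limit read from the data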
Tb MetRS inh = Trypanosoma brucei MetRS inhibition. inhibition, % at 11.9 µM. 360,000 compounds, 0.4% hits. purified T. brucei MetRS, ATP depletion, Kinase-Glo luminescence;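 active = inhibition above a per-plate cutoff of the control wells' mean inhibition plus 3 SD, cut at about 5.5% in these data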
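Test system – parasite MetRS enzyme · Reagent – substrates ATP, L-methionine and bulk Escherichia coli tRNA · Doses – 11.9 µM compound single dose, 0.9% DMSO · Times – 15 min enzyme-compound preincubation, 2 h reaction, 10 min detection, 25 °C · Signal – Kinase-Glo luminescence, ATP depletion format · Controls – DMSO-only wells as low control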
NR3A LBD binder = modulates the human NR3A ligand-binding domain | NR3A LBD differential scanning fluorimetry, Tm shift; 0% = protein alone, 100% = glycine-bound protein | 340,000 compounds, 2.5% hits | Tm shift relative to glycine control, % at 25 µM;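 active = melting temperature shift of at least 10% of the positive control shift, at one fixed dose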
A number is an active result; - = inactive; . = not tested or not shown; ! = a repeat was not active. Hits are enriched below; roughly 6.4% of the tested compounds scored in any of these assays.

SMILES | WT yeast gro inh | EBV gp42 inh | MPTP inh | CHOP inhibitor | Tb MetRS inh | NR3A LBD binder
COc1ccc(NC(=O)CCCNC(=O)c2ccc(Cl)cc2)cc1S(=O)(=O)N1CCCCC1 | . | . | - | . | - | 12.0
Oc1ccc(C[C@@H](CN2CCCC2CN2C(=S)NC[C@@H]2Cc2ccccc2)N2C[C@H](Cc3ccccc3)N(CC3CCCCC3)C2=S)cc1 (stereo partly drawn) | . | . | - | . | - | .
O=C(N/N=C/c1ccsc1)c1cc(-c2ccncc2)nc2ccccc12 | - | - | - | - | - | -
Cc1onc(-c2c(Cl)cccc2Cl)c1C(=O)n1nnc2ccccc21 | - | - | . | 96 | . | .
C/C(=N\Nc1ccc(Cl)c(Cl)c1)c1ccc(-n2ccnc2)cc1 | 69 | - | - | - | - | -
Cc1ccc(S(=O)(=O)/C(=C\N(C)C)c2cnc(Cl)s2)cc1 | - | - | - | - | - | -
NCCNS(=O)(=O)c1cccc2cnccc12 | . | . | . | - | . | .
CN(C)CCCNCCCNC(=O)c1ccco1 | - | - | - | - | - | 11!
COc1ccc(/C(N)=N/OC(=O)Cc2ccccc2[N+](=O)[O-])cc1 | - | - | - | - | - | -
COc1ccc(C2CC(c3ccccc3)n3nnnc3N2)cc1 (stereo not drawn) | - | - | - | - | - | 411
O=c1[nH]c(/C=C/c2ccccc2[N+](=O)[O-])nc2ccccc12 | - | - | - | 81.6 | - | -
CCC(=O)Nc1ccc(/C(C)=N/NC(=O)c2c(-c3ccccc3Cl)noc2C)cc1 | - | - | - | - | - | 11
O=C1c2ccccc2-c2c1c1ccccc1c(=O)n2CCO | . | . | - | . | - | -
COc1ccc(NC(=O)/C=C/c2cc(Br)ccc2OC)cc1 | - | - | - | - | - | 14.9
Nc1[nH]n2c(=O)cc(-c3ccccc3)nc2c1N=Nc1ccc(S(N)(=O)=O)cc1 | - | - | - | - | - | 26
Cc1ccc(C(c2nnnn2CCc2ccccc2)N2CCC(C)CC2)cc1 (stereo not drawn) | 74 | - | - | - | - | -
O=C(CC(=O)c1cc(Cl)ccc1O)c1ccccc1 | - | - | - | 110 | - | -
Cc1ccc(CNC(=O)CSc2nc3ccccc3c(=O)n2CCCO)cc1 | - | - | - | - | - | -
O=C(O)c1ccc(NS(=O)(=O)c2ccc(NC(=O)c3ccccc3Cl)cc2)cc1 | . | . | - | . | - | -
CCOC(=O)N1CCC(N2CCCC(C(=O)c3ccccc3OC)C2)CC1 (stereo not drawn) | - | - | - | - | - | -
O=C(Nc1ccc2ncccc2c1)Nc1ccc2ncccc2c1 | . | - | - | - | - | 33.4
Cc1ccc(Nc2n[nH]c(C)c2[N+](=O)[O-])c(C)c1 | - | - | - | - | - | -
CCN(CC)S(=O)(=O)c1ccc(C(=O)Nc2cccc(C)c2)cc1 | . | - | - | 77 | - | -
Cc1cc(C)cc(NC(=O)NCc2c(-c3ccccc3)noc2C)c1 | . | - | - | - | - | -
N#CCCn1cc(/C=C2\NC(=S)N(c3ccccc3)C2=O)c(-c2ccc(F)cc2)n1 | - | - | - | 79 | - | 10
SMILES | WT yeast gro inh | EBV gp42 inh | MPTP inh | CHOP inhibitor | Tb MetRS inh | NR3A LBD binder
CN(C)c1ccc(N=Cc2nc(-c3ccccc3)oc2O)cc1 | - | 166 | - | - | - | -
CN1C(=O)N(C)C2(c3ccccc3)Nn3c(s/c(=C/c4ccccc4F)c3=O)=NC12c1ccccc1 (stereo not drawn) | - | - | . | 71 | . | .
Cc1cc(C)cc(NS(=O)(=O)c2ccc(NC(=S)NC(=O)c3ccc(Br)o3)cc2)c1 | - | - | - | - | - | 18.4
CC1Cc2ccccc2N1C(=O)COC(=O)c1cccnc1Cl (stereo not drawn) | - | - | - | - | - | -
O=C(Nc1ccc(-c2cn3ccsc3n2)cc1)c1ccc(F)c(S(=O)(=O)N2CCOCC2)c1 | - | - | - | - | - | 25
O=S(=O)(c1cccc2nonc12)N1CCN(c2ccccc2F)CC1 | - | - | - | - | - | -
CCN1C(=O)[C@H]2[C@@H](c3ccc(Cl)cc3)N3C(=O)CN(Cc4ccccc4)C(=O)[C@@]3(C)[C@H]2C1=O | . | . | - | . | - | -
O=C(c1ccc(COc2ccc(Cl)cc2)o1)N1CCN(Cc2ccc3c(c2)OCO3)CC1 | 75.8 | - | - | - | - | -
CCOc1ccc(NC(=O)CCn2c(=O)[nH]c3ccsc3c2=O)cc1 | - | - | - | - | - | 19
Cn1c2ccccc2c2cc(/C=N/NC(=O)c3cc(O)cc(O)c3)ccc21 | . | . | - | . | - | 27.6
Cc1ccc(NC(=O)C2OCCc3ccccc32)cc1 (stereo not drawn) | - | - | - | - | - | -
O=C(Nc1cccc(NC(=O)c2ccco2)c1)c1cccc(Br)c1 | . | . | - | . | - | 14.8
CCOc1ccc2[nH]c(=O)c(CN(Cc3ccco3)C(=O)c3cccc(F)c3)cc2c1 | - | - | - | - | - | -
Cc1ccc2[nH]c(=O)cc(C(=O)OCC(=O)c3ccc(F)cc3)c2c1 | - | - | - | 77 | - | -
CCOC(=O)C(=NC(C)CC)NNc1ccc(Br)cc1 (stereo not drawn) | 70.3 | - | - | - | - | -
CC(C)C(=O)Nc1ccc(NC(=O)c2cc3ccccc3o2)cc1 | - | - | - | - | - | -
COc1ccc(S(=O)(=O)N2CCOCC2)cc1NC(=O)CN(C)CC(=O)Nc1cccc(F)c1 | . | . | - | . | - | -
COc1cc(-c2nc(-c3ccc4c(c3)-c3ccccc3S4(=O)=O)c(-c3ccccc3)[nH]2)cc(OC)c1O | - | - | - | 92 | - | -
CCOC(=O)c1c(C)[nH]c(C)c1C(=O)COC(=O)c1cccnc1Cl | . | . | - | . | - | -
CN(C(=O)C1CCCO1)C1CCS(=O)(=O)C1 (stereo not drawn) | . | . | - | . | - | 14
O=C(NCCNc1ccc([N+](=O)[O-])cc1)c1ccc(Cl)cc1 | - | - | - | - | - | 13
CN(C)c1ccc(/C=c2/sc3n(c2=O)NC2(c4ccccc4)N(C)C(=O)N(C)C2(c2ccccc2)N=3)cc1 (stereo not drawn) | - | 50 | . | - | . | .
Cc1cc(C(=O)CSc2nnc(-c3ccc(F)cc3)o2)c(C)n1CC1CCCO1 (stereo not drawn) | - | - | - | 93 | - | -
Cc1ccccc1CN1CCc2c(OCC(=O)N3CCCc4ccccc43)cccc2C1=O | 61.7 | - | - | - | - | -
Nc1cccc2c1C(=O)N(CC(=O)NC13CC4CC(CC(C4)C1)C3)C2=O | - | 64 | - | - | - | -
SMILES | WT yeast gro inh | EBV gp42 inh | MPTP inh | CHOP inhibitor | Tb MetRS inh | NR3A LBD binder
Nc1cc2c(cc1C(=O)c1ccccc1)OCCO2 | - | - | - | - | - | -
O=C(/C=C/c1ccc2c(c1)OCCCO2)c1ccccc1O | 67 | - | - | - | - | -
CC(C)N1C(=O)/C(=C\c2nc3ccccc3c(=O)n2-c2ccccc2)c2ccccc21 | 83.6 | - | - | - | - | -
O=C(NC1CCN(Cc2ccccc2)CC1)c1ccccc1Cl | . | . | - | . | - | -
CCN(C[C@H]1N[C@@](Cc2ccccc2)(C(=O)OC)[C@H]2C(=O)N(Cc3ccccc3)C(=O)[C@@H]12)C(=O)Nc1ccc(C)cc1 | . | . | - | . | - | -
Cc1ccc(S(=O)(=O)N2CCN=C2SCc2cccnc2)cc1 | - | - | - | - | - | -
S=C(NCC1CCCO1)NC1CCCCC1 (stereo not drawn) | - | - | - | - | - | -
CCCN(C(=O)C(NC(=O)c1ccccc1)C(C)C)c1c(N)n(Cc2ccccc2)c(=O)[nH]c1=O (stereo not drawn) | . | . | - | . | - | -
CC(C)(C)c1cc(NCc2ccccn2)n2ncc(-c3ccc(Cl)cc3)c2n1 | . | - | - | - | - | 13
O=C(Nc1ccccc1)Nc1nnc([C@@H]2C[C@H](O)[C@@H](CO)O2)s1 | . | . | - | . | - | .
OC(COCc1ccccc1)CN1CCCC1 (stereo not drawn) | - | - | - | - | - | 11

Screening results (PubChem)
